From the M2OR odorant receptor database

Experiments:
Details in all cases: stereoisomer not certain
UniProt L7N210 = biological target: T1, UniProt L7N210
T1 sequence (whole entry): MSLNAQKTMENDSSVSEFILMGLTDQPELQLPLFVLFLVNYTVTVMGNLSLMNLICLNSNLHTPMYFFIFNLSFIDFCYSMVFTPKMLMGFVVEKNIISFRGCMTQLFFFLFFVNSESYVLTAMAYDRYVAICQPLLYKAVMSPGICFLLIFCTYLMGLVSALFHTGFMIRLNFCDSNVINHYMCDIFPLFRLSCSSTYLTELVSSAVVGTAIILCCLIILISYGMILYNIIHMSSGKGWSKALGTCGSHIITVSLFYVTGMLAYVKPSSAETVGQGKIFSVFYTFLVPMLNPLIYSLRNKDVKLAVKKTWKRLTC
Procedure, shortened: (§1)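 Transient luciferase assays in mammalian cell lines were common, though methods varied by source. The values come from published papers and their supplementary material, with extra details from the original authors when needed. Responsive refers to a measured signal the original authors judged statistically different from baseline, and non-responsive (inactive) to the remainder.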

UniProt Q3KPB0 = biological target: T2, UniProt Q3KPB0
T2 sequence (whole entry): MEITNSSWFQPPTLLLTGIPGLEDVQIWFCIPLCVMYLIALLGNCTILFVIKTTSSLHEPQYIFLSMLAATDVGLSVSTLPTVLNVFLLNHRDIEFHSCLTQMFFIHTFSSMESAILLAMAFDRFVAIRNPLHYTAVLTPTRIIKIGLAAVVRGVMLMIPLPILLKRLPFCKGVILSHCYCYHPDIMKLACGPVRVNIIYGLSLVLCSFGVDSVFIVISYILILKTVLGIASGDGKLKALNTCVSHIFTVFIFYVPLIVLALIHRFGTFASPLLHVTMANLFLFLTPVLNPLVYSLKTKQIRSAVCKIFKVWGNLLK
Procedure, shortened: as §1

UniProt Q3U0P3 = biological target: T3, UniProt Q3U0P3
T3 sequence (whole entry): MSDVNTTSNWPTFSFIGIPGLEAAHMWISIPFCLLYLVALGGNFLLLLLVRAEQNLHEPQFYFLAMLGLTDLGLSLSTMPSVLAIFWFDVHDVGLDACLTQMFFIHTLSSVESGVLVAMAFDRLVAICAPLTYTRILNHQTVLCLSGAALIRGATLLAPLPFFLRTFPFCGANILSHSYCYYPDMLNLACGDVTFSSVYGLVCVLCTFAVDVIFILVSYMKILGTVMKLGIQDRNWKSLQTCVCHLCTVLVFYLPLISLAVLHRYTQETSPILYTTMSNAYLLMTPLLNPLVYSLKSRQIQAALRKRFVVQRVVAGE
Procedure, shortened: as §1

UniProt Q7TQU8 = biological target: T4, UniProt Q7TQU8
T4 sequence (whole entry): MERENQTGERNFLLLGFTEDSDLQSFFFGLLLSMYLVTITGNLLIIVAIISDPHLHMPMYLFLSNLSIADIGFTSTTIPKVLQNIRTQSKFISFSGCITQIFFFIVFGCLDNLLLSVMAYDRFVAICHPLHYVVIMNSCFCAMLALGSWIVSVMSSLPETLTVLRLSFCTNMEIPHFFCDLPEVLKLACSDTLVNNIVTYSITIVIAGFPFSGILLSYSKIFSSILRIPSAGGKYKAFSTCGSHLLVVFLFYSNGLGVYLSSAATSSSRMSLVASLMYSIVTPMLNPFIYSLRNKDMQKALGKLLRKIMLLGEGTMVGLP
Procedure, shortened: as §1

UniProt Q7TR79 = biological target: T5, UniProt Q7TR79
T5 sequence (whole entry): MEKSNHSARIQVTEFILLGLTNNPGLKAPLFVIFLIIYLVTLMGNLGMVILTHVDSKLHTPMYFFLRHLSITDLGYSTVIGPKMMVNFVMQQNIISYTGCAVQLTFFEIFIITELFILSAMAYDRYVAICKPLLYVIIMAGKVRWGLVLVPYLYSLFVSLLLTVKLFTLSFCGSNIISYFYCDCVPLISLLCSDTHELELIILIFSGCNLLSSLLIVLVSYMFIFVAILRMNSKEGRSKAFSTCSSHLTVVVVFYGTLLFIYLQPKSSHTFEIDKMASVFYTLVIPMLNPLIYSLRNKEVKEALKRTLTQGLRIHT
Procedure, shortened: as §1

UniProt Q7TRX0 = biological target: T6, UniProt Q7TRX0
T6 sequence (whole entry): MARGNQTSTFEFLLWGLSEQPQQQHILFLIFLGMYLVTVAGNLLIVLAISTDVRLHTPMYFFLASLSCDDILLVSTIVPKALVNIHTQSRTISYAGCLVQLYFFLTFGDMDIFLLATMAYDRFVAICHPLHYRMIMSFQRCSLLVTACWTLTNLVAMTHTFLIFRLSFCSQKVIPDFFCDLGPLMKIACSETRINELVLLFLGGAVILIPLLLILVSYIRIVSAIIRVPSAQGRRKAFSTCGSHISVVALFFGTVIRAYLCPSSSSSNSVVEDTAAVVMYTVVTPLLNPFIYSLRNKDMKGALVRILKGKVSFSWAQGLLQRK
Procedure, shortened: as §1

UniProt Q8VF43 = biological target: T7, UniProt Q8VF43
T7 sequence (whole entry): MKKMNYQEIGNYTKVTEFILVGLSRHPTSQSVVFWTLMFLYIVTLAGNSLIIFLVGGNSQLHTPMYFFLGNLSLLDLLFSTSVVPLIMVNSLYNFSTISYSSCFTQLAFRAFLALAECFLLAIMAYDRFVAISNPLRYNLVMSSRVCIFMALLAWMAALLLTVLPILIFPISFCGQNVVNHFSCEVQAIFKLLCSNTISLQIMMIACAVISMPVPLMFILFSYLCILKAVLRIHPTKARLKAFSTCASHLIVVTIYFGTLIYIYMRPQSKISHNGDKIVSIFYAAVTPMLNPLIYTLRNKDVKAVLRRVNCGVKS
Procedure, shortened: as §1

UniProt Q7TRM0 = biological target: UniProt Q7TRM0
Procedure, shortened: as §1

UniProt Q7TRN9 = biological target: UniProt Q7TRN9
Procedure, shortened: as §1

UniProt Q7TRR8 = biological target: UniProt Q7TRR8
Procedure, shortened: as §1

UniProt Q8VF06 = biological target: UniProt Q8VF06
Procedure, shortened: as §1

UniProt Q7TQV4 = biological target: T8, UniProt Q7TQV4
T8 sequence (whole entry): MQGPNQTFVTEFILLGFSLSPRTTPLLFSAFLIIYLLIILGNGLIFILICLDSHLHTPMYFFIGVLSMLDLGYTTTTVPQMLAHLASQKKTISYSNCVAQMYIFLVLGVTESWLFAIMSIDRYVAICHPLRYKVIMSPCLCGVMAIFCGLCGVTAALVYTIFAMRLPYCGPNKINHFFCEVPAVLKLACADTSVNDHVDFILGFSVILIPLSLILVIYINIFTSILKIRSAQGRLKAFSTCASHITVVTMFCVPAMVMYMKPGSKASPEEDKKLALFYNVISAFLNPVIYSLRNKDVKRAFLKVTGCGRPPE
Procedure, shortened: as §1

UniProt Q7TR71 = biological target: T9, UniProt Q7TR71
T9 sequence (whole entry): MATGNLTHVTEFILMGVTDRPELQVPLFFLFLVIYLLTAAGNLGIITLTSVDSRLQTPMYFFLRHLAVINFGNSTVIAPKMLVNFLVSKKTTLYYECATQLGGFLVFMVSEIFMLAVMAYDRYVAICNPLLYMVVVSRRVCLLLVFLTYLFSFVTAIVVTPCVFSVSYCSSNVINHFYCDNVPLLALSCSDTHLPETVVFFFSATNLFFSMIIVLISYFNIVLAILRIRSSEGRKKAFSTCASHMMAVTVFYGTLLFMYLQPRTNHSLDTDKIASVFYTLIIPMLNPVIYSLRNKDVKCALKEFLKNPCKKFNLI
Procedure, shortened: as §1

UniProt Q7TRA3 = biological target: T10, UniProt Q7TRA3
T10 sequence (whole entry): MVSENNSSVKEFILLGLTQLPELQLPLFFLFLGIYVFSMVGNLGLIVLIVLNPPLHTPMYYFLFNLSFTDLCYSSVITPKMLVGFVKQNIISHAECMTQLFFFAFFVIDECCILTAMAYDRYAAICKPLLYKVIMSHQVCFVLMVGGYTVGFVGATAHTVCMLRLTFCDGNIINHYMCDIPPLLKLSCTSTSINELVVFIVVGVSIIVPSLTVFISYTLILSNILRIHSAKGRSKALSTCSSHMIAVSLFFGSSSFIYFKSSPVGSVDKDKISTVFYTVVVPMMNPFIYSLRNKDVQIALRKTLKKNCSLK
Procedure, shortened: as §1

UniProt Q7TRE4 = biological target: T11, UniProt Q7TRE4
T11 sequence (whole entry): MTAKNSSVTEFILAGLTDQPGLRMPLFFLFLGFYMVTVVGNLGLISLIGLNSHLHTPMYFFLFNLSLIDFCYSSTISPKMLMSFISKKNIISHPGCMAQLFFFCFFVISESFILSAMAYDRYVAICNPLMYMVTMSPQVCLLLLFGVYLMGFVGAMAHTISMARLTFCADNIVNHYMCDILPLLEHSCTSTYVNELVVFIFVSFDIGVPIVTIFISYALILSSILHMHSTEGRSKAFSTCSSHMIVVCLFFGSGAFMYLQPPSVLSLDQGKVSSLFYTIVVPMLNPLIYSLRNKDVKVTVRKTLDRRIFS
Procedure, shortened: as §1

UniProt Q7TRW1 = biological target: T12, UniProt Q7TRW1
T12 sequence (whole entry): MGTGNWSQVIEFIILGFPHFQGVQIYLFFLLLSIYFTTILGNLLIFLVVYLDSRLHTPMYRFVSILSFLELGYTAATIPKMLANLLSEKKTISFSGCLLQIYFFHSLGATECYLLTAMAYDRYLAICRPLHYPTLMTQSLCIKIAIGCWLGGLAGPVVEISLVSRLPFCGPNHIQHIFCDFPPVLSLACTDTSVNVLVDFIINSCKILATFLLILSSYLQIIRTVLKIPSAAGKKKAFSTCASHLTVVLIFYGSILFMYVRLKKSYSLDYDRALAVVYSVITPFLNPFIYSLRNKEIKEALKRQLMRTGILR
Procedure, shortened: as §1

UniProt Q8VEU7 = biological target: T13, UniProt Q8VEU7
T13 sequence (whole entry): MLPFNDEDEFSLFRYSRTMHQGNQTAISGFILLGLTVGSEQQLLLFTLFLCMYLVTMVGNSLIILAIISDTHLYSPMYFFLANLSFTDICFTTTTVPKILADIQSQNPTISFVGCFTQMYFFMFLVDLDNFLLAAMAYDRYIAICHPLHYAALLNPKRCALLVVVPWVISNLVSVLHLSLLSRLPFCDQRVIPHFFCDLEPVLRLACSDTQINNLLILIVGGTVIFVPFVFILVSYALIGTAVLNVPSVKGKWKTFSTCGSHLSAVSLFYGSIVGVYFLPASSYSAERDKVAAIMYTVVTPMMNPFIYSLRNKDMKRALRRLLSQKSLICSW
Procedure, shortened: as §1

UniProt Q8VF05 = biological target: T14, UniProt Q8VF05
T14 sequence (whole entry): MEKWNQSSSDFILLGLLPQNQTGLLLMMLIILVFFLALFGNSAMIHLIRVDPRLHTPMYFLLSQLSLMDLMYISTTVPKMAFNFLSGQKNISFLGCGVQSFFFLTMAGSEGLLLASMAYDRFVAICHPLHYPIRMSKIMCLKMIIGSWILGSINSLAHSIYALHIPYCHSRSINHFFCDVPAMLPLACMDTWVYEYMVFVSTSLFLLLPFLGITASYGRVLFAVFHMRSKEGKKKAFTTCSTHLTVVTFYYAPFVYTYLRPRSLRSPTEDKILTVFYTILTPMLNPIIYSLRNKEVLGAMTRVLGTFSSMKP
Procedure, shortened: as §1

UniProt Q8VF24 = biological target: T15, UniProt Q8VF24
T15 sequence (whole entry): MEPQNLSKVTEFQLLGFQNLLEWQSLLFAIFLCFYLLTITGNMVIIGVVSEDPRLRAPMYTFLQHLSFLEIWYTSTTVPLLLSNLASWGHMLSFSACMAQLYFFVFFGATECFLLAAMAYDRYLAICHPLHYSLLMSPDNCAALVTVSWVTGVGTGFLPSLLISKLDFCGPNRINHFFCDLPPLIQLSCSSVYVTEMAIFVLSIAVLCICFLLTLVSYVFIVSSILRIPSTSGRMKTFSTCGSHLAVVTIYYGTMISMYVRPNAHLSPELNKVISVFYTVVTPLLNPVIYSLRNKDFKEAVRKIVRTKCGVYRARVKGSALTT
Procedure, shortened: as §1

UniProt Q8VF44 = biological target: T16, UniProt Q8VF44
T16 sequence (whole entry): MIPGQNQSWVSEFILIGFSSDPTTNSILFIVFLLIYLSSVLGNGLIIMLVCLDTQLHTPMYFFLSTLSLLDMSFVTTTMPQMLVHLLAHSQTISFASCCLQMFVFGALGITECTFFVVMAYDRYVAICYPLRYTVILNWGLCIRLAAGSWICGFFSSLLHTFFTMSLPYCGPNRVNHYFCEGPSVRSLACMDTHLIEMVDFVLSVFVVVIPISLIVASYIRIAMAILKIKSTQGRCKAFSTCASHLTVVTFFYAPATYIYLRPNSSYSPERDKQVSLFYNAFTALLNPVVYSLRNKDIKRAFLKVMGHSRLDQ
Procedure, shortened: as §1

Measured: odorant receptor agonist call;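 further: active if original authors judged signal statistically different from baseline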

UniProt Q7TRM0, sequence (Q7TRM0 as listed by the source): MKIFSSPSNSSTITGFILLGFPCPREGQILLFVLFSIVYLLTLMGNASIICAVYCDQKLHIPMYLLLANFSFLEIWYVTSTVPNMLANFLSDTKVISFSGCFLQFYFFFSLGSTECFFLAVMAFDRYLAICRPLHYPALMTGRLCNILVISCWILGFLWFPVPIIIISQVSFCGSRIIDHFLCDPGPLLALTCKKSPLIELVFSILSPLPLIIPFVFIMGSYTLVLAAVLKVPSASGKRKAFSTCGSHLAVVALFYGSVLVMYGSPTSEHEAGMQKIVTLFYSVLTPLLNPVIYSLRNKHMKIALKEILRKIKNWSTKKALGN
UniProt Q8VF06, sequence (Q8VF06 as listed by the source): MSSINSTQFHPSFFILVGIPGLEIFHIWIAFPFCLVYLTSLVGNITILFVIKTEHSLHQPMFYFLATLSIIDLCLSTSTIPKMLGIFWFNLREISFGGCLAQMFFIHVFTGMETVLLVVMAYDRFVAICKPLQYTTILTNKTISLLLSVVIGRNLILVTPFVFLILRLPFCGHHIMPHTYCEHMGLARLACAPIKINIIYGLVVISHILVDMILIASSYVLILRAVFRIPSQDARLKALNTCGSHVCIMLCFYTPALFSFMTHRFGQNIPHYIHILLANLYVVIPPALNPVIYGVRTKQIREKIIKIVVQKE
UniProt Q7TRR8, sequence (Q7TRR8 as listed by the source): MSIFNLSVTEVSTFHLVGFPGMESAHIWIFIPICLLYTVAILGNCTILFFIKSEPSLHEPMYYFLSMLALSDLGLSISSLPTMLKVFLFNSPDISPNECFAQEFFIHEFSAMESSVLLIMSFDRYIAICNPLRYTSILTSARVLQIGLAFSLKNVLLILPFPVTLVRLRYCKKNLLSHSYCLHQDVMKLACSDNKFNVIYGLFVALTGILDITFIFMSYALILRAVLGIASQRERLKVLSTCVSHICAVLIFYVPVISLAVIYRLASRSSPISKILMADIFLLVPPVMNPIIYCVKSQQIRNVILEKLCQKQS
UniProt Q7TRN9, sequence (Q7TRN9 as listed by the source): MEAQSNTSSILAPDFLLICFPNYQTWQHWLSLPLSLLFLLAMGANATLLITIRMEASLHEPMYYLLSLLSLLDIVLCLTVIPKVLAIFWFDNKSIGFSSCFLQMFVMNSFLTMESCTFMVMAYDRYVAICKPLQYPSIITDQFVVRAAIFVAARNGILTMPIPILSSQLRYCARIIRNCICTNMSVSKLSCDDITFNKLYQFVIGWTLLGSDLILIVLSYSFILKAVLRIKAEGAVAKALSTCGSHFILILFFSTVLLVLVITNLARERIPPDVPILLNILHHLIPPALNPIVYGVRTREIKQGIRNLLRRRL

C=C(C)C1CC=C(C=O)CC1 (stereo not given)
inactive: UniProt Q3KPB0 | UniProt Q3U0P3 | UniProt Q7TQU8 | UniProt Q7TR79 | UniProt Q7TRX0 | UniProt Q8VF43
active: UniProt L7N210

O=CC=Cc1ccccc1
inactive: UniProt L7N210 | UniProt Q3KPB0 | UniProt Q3U0P3 | UniProt Q7TQU8 | UniProt Q7TR79 | UniProt Q7TRX0 | UniProt Q8VF43

CCCCCCC(Br)C(=O)O (stereo not given)
inactive: UniProt L7N210 | UniProt Q3KPB0 | UniProt Q3U0P3 | UniProt Q7TQU8 | UniProt Q7TR79 | UniProt Q7TRX0 | UniProt Q8VF43

O=C(O)CCCCCCCBr
inactive: UniProt Q7TRM0 | UniProt Q7TRR8 | UniProt Q8VF06
active: UniProt Q7TRN9

C=CCc1ccccc1
active: UniProt Q7TRW1
inactive: UniProt L7N210 | UniProt Q7TQV4 | UniProt Q7TR71 | UniProt Q7TRA3 | UniProt Q7TRE4 | UniProt Q8VEU7 | UniProt Q8VF05 | UniProt Q8VF24 | UniProt Q8VF44
